The source of these data is ChEMBL document CHEMBL4038327, “Inhibitory Kappa B Kinase α (IKKα) Inhibitors That Recapitulate Their Selectivity in Cells against Isoform-Related Biomarkers” (J Med Chem, 2017).

In series [1] the target is T1, Inhibitor of nuclear factor kappa-B kinase subunit beta (Homo sapiens, UniProt O14920).
T1 sequence (O14920 whole entry): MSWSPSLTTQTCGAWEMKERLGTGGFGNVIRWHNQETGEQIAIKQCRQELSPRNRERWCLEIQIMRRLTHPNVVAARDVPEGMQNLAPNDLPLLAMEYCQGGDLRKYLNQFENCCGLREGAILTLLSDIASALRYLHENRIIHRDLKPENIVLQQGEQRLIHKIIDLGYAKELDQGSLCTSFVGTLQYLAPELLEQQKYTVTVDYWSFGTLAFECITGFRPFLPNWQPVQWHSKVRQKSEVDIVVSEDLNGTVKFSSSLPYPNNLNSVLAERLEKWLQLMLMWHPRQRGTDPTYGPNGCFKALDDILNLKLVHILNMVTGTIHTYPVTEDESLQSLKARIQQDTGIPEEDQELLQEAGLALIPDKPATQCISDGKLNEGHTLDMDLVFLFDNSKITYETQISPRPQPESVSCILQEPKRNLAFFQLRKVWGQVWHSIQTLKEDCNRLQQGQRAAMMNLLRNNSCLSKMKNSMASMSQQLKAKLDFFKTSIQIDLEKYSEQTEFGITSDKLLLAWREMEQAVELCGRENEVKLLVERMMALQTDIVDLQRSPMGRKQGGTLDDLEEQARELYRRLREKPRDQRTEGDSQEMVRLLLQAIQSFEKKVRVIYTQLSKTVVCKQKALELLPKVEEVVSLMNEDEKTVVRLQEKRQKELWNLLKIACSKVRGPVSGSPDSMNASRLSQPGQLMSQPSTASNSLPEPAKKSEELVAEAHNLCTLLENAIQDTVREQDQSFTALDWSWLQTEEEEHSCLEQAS
In words: Inhibition of IKKbeta in human U2OS cells assessed as TNFalpha induced IkBalpha degradation at 100 uM preincubated for 1 hr followed by TNFalpha stimulation for 30 mins by Western blot analysis. Particulars: 0.5 h; call rule not given here. The series is classed as cell-based. In short, it runs like this:
(§1)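 U2OS cells were grown in McCoy's 5A medium at 37 °C under 5% CO2 and made quiescent by 24 h serum deprivation. They were then pretreated with compound before agonist stimulation in serum-free medium. Phospho-p100, IκBα levels and phospho-p65 (Ser536) were assessed by Western blot.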
In general terms: Immunoblotting shows a protein as a band on a membrane.

Series [2] concerns the target T2, Serine/threonine-protein kinase D1 (Homo sapiens) (UniProt Q15139).
T2 sequence (whole entry): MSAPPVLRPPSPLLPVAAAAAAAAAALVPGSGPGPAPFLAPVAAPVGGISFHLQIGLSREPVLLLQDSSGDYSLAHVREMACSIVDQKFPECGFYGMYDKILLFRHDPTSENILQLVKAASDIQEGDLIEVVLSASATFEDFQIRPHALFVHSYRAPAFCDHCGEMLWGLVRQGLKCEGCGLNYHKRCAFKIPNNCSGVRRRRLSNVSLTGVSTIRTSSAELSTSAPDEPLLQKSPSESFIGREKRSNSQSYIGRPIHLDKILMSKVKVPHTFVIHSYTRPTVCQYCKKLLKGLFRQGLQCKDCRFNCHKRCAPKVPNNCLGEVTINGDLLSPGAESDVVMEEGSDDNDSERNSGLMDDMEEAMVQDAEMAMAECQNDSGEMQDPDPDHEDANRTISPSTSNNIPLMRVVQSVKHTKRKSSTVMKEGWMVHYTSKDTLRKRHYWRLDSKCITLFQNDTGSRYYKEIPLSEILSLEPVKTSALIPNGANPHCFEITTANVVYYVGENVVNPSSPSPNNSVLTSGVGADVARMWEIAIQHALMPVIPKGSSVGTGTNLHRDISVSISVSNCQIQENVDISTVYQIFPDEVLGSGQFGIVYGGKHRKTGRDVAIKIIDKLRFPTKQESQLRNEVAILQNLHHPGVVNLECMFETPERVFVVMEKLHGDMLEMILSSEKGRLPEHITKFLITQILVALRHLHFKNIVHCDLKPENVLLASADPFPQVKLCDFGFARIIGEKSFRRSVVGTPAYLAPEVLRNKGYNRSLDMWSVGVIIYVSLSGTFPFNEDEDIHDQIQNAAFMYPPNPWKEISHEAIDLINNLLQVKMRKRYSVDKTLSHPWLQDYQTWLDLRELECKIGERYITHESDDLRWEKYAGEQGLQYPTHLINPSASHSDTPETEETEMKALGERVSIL
The series is described as follows: Inhibition of N-terminal His6 tagged recombinant human full length PKCmu expressed in Sf21 cells at 10 uM relative to control. In short, it runs like this:
(§2)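 Outsourced commercial kinase panel run at a single concentration, with duplicate assay points.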

Series [3] deals with T3, Inhibitor of nuclear factor kappa-B kinase subunit alpha (Homo sapiens, UniProt O15111).
T3 sequence (O15111 whole entry): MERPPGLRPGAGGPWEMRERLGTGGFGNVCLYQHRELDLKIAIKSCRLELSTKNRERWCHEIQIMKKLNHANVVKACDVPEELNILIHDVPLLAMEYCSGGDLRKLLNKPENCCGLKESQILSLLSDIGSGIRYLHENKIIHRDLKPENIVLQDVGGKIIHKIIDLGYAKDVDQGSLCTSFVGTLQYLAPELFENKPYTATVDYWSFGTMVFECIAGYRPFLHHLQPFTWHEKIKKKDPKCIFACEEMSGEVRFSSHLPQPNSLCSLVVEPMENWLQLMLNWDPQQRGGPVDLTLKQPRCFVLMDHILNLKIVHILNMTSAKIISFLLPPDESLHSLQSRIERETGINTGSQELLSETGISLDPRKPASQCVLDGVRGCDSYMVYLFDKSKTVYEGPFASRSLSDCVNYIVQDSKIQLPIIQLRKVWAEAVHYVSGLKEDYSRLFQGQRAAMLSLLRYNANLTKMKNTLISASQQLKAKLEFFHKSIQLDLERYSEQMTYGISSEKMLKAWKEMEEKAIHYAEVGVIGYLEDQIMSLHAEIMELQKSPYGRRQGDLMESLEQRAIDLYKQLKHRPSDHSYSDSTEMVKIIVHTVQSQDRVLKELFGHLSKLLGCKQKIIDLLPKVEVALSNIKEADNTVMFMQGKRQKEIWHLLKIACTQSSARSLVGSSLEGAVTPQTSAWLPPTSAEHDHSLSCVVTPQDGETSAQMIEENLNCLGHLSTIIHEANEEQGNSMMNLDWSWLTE
In words: (§3) Inhibition of IKKalpha in human U2OS cells assessed as decrease in FCS induced p100 phosphorylation at ser866/870 residues preincubated for 1 hr followed by FCS stimulation for 4 hrs by Western blot analysis. The series is classed as cell-based. In short, it runs like this:
as §1

Series [4] concerns the target T4, Inhibitor of nuclear factor kappa-B kinase subunit alpha (Homo sapiens) (UniProt O15111).
T4 sequence (whole entry): T3 sequence (O15111 whole entry)
The series is described as §3. Type of series: cell-based. In short, it runs like this: as §1

Series [5] has as its target Glycogen synthase kinase-3 beta (Homo sapiens) (UniProt P49841). In words: Inhibition of human N-terminal GST-tagged GSK3beta at 10 uM relative to control. In short, it runs like this: as §2

One may read the inhibition as the percentage by which the read-out fell short of the control. For orientation: IC50 means the concentration that inhibits the measured activity by half.

Chain of Glycogen synthase kinase-3 beta (Homo sapiens) (P49841 whole entry, looked up): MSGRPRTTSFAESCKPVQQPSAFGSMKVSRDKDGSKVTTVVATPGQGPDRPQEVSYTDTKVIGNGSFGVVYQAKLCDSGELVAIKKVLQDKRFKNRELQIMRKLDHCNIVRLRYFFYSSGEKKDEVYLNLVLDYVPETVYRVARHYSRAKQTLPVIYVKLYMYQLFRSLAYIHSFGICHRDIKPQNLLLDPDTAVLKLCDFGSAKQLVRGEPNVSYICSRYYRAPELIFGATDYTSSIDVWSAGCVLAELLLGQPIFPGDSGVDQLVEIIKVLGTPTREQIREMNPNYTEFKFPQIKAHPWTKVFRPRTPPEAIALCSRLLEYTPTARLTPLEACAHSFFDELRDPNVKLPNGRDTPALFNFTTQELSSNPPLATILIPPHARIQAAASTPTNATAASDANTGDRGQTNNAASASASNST

Consider `N#Cc1c[nH]c2nc(N)nc(-c3ccc(S(N)(=O)=O)cc3)c12`, for which the “inhibition (INH)” value in series [1] was “Active”. For the same compound, the inhibition in series [2] was above 80%; in series [4], “Dose-dependent effect”; in series [5] it was above 80%. Moreover, in series [3], the IC50 lay in the range of 5.8 to 8.8 µM.
